Data reported in publication PMC3767132 (Organic & biomolecular chemistry, 2012).
Like-named read-outs stand apart in the source and are kept apart here.

Tests used:
hMetAP2 = hMetAP2 (Homo sapiens, UniProt P50579); experiment: human MetAP2 enzyme assay; type: biochemical; conditions: for b = bottom value in the dose-response curve, hMetAP2: noted only when above 15%; for inhibition at 10 µM: read-out: inhibition of MetAP2 activity in HTS
HUVEC [1] = experiment: HUVEC proliferation assay using [3H]-thymidine incorporation; type: cell-based, human
hMetAP1 = hMetAP1 (Homo sapiens, UniProt P53582); experiment: human MetAP1 enzyme assay; type: biochemical; conditions: for b = bottom value in the dose-response curve, hMetAP1: noted only when above 15%
MetAP = experiment: Immunoblot of Met-14-3-3γ; type: cell-based, human; conditions: for Immunoblot Met-14-3-3γ: compound treated HUVEC lysates, 24 h, signal relative to DMSO = 1.0; for effect on the levels of Met-14-3-3γ: up to 10 μM, HUVEC, data not shown
Outline: (§1)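 HUVEC were exposed to test compound for 24 h, typically at 5 μM (some up to 10 μM), with DMSO as negative control. Lysates were immunoblotted for Met-14-3-3γ, 14-3-3γ, Ac-p53 and total p53. Band densities were taken as Met-14-3-3γ/14-3-3γ and Ac-p53/p53 per lane, relative to DMSO = 1.0. Ac-p53 was scored −(<2.0), +(2.0–7.0), ++(7.1–11.6), +++(>11.6).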

SIRT1 = experiment: Immunoblot of Ac-p53; type: cell-based, human; conditions: for Immunoblot Ac-p53: compound treated HUVEC lysates, 24 h, signal relative to DMSO = 1.0; for effect on the levels of Ac-p53: up to 10 μM, data not shown
Outline: as §1

HeLa = HeLa proliferation assay, 3H-T uptake; type: cell-based; conditions: Homo sapiens, HeLa, read-out: IC50 3H-T Uptake HeLa
HFF = HFF cell-viability assay using calcein-AM; type: cell-based, human; conditions: for IC50: Homo sapiens, HFF, read-out: IC50 Calcein-AM HFF
Jurkat-T = experiment: Jurkat T proliferation assay, 3H-T uptake; type: cell-based; conditions: Homo sapiens, Jurkat, read-out: IC50 3H-T Uptake Jurkat-T
HUVEC [2] = experiment: HUVEC cell-viability assay using calcein-AM; type: cell-based, human; conditions: Homo sapiens, HUVEC, read-out: IC50 Calcein-AM HUVEC
[3] = read-out: IC50 hMetAP2, enzyme assay, 10 μM Mn2+
[4] = read-out: IC50 HUVEC, proliferation, 3H-T uptake
[5] = read-out: IC50 hMetAP1, enzyme assay, 10 μM Co2+
[6] = Homo sapiens, HUVEC, read-out: IC50 HUVEC
[7] = IC50 hMetAP1, enzyme assay, 10 μM Co2+
[8] = Homo sapiens, HUVEC, read-out: IC50 HUVEC, proliferation, 3H-T uptake

hMetAP2, sequence (P50579 whole entry): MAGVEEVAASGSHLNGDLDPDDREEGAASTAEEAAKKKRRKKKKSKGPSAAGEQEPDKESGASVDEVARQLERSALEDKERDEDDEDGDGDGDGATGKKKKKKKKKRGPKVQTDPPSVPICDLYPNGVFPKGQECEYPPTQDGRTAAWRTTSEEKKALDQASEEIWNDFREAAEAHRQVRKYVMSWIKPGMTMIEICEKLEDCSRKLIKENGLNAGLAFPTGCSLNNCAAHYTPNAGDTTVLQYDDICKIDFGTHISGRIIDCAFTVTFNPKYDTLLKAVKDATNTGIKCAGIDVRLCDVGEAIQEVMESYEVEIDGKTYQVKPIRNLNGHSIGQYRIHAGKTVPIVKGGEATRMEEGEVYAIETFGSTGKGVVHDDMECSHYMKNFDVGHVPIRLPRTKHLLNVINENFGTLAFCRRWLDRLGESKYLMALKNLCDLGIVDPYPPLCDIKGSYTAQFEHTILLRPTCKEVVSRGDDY

Structure (SMILES) | IC50 (hMetAP2; [3]) | IC50 (HUVEC [1]; [4]) | IC50 (hMetAP1; [5]) | IC50 (hMetAP2) | IC50 (HUVEC [1]; [6]) | IC50 (hMetAP1; [7]) | also measured
O=S(=O)(O)c1ccc(O)c2ncccc12 [Entry 6] | > 15 µM | > 50 µM |  |  |  |  | 
O=[N+]([O-])c1cc(Cl)c2cccnc2c1O [Entry 44] | > 15 µM | 7.73 ± 0.77 µM | > 15 µM |  |  |  | 
CCCCCCN(CCCCCC)c1ccc(O)c2ncccc12 [Entry 36, 5-(N,N-Di-n-hexyl)amino-8-hydroxyquinoline] |  |  |  | > 40 µM | 0.789 ± 0.21 µM | > 40 µM | 
Oc1c(Br)cc(Br)c2cccnc12 [Entry 10] | > 15 µM | 2.53 ± 0.71 µM | > 15 µM |  |  |  | 
O=C(Nc1ccc(O)c2ncccc12)N1CCOCC1 [Entry 42, N-(8-Hydroxyquinolin-5-yl)morpholine-4-carboxamide] |  |  |  | > 40 µM | 1.88 ± 0.3 µM | > 40 µM | 
Oc1c(I)cc(I)c2cccnc12 [Entry 11] | > 15 µM | 2.62 ± 0.08 µM | > 15 µM |  |  |  | 
O=C(NCCCl)Oc1c(Cl)cc(Cl)c2cccnc12 [Entry 21, 5,7-Dichloroquinolin-8-yl 2-chloroethylcarbamate] |  |  |  |  |  | > 15 µM | IC50 (HUVEC [1]; [8]): 2.62 ± 0.5 µM
Oc1cccc2cccnc12 [Entry 1, 8-hydroxyquinoline] |  |  |  |  | 6.21 ± 1.1 µM |  | IC50 (hMetAP1; IC50 hMetAP1): > 15 µM
Cc1ccc2c([N+](=O)[O-])cc([N+](=O)[O-])c(O)c2n1 [Entry 43] | > 15 µM | 15.7 ± 1.3 µM | 17.3 ± 1.7 µM |  |  |  | 
CC(C)(C)C(=O)Oc1ccc([N+](=O)[O-])c2cccnc12 [Entry 46, 5-nitroquinolin-8-yl pivalate] |  |  |  | 0.434 ± 0.1 µM |  | > 15 µM | Immunoblot Met-14-3-3γ (MetAP): + (+, ≥1.5); Immunoblot Ac-p53 (SIRT1): ++ (++, 7.1–11.6)
NC(=O)COc1ccc([N+](=O)[O-])c2cccnc12 [Entry 50, 2-(5-nitroquinolin-8-yloxy)acetamide] |  |  |  | 1.06 ± 0.5 µM | 6.3 ± 1.4 µM | > 15 µM | 
Nc1cc(Cl)c2cccnc2c1O [Entry 45] | > 15 µM | 0.273 ± 0.07 µM | > 40 µM |  |  |  | Immunoblot Met-14-3-3γ (MetAP): − (−, >1.5); effect on the levels of Met-14-3-3γ (MetAP): no effect; Immunoblot Ac-p53 (SIRT1): − (−, <2.0); effect on the levels of Ac-p53 (SIRT1; HUVEC): no effect
Cc1ccc(S(=O)(=O)Nc2cccc3cccnc23)cc1 [Entry 32, 8-quinolinyl p-toluenesulfonamide] |  |  |  | > 15 µM | 0.308 ± 0.04 µM | 6.97 ± 0.25 µM | IC50 (HeLa): 1.12 ± 0.2 µM; Immunoblot Met-14-3-3γ (MetAP): − (−, >1.5); effect on the levels of Met-14-3-3γ (MetAP): no effect; Immunoblot Ac-p53 (SIRT1): − (−, <2.0); effect on the levels of Ac-p53 (SIRT1; HUVEC): no effect; b = bottom value of the curve, Calcein-AM HFF (HFF): 21%; IC50 (HFF): 0.909 ± 0.12 µM; b = bottom value in the dose-response curve, hMetAP1 (hMetAP1): 21%; IC50 (Jurkat-T): 0.79 ± 0.08 µM; IC50 (HUVEC [2]): 1.47 ± 0.2 µM
Oc1c(C(c2ccccc2)N2CCOCC2)cc(Cl)c2cccnc12 (stereo not shown) [Entry 18, 5-Chloro-7-(morpholino(phenyl)methyl)quinolin-8-ol] |  |  |  |  | 1.92 ± 0.6 µM | 14 µM | b = bottom value of the curve, Calcein-AM HFF (HFF): 18%; IC50 (HFF): 3.66 ± 0.7 µM; IC50 (HUVEC [2]): 3.55 ± 0.9 µM
CCN(CC)c1ccc(O)c2ncccc12 [Entry 35, 5-(N,N-Diethyl)amino-8-hydroxyquinoline] |  |  |  | 20.1 µM | 0.329 ± 0.17 µM | 7.21 ± 1.3 µM | b = bottom value in the dose-response curve, hMetAP2 (hMetAP2): 25%; b = bottom value in the dose-response curve, hMetAP1 (hMetAP1): 29%
COc1ccc(N2CCN(Cc3cc(Cl)c4cccnc4c3O)CC2)cc1 [Entry 17, 5-Chloro-7-((4-(4-methoxyphenyl)piperazin-1-yl)methyl)-quinolin-8-ol] |  |  |  | > 15 µM | 1.46 ± 0.33 µM | > 15 µM | Immunoblot Met-14-3-3γ (MetAP): − (−, >1.5); level of Ac-p53 compared to DMSO treated cells (SIRT1; 10 μM, HUVEC): did increase; Immunoblot Ac-p53 (SIRT1): + (+, 2.0–7.0)
CCCCCC(=O)Nc1ccc(O)c2ncccc12 [Entry 39, N-(8-Hydroxyquinolin-5-yl)hexanamide] |  |  |  | > 40 µM | 8.45 ± 0.91 µM | > 40 µM | 
Cc1ccc2cccc(O)c2n1 [Entry 2] | > 15 µM | 2.7 ± 0.61 µM | > 15 µM |  |  |  | 
C=CCOc1c(Cl)cc(Cl)c2cccnc12 [Entry 28, 8-(Allyloxy)-5,7-dichloroquinoline] |  |  |  | > 15 µM | 2.32 ± 0.23 µM | > 15 µM | 
CC(=O)Nc1ccc(O)c2ncccc12 [Entry 38] | > 40 µM | 10.2 ± 1.1 µM | > 40 µM |  |  |  | b = bottom value in the dose-response curve, HUVEC (HUVEC [1]; 3H-T uptake, noted only when above 15%): 28%

Structure (SMILES) | IC50 (hMetAP2; [3]) | IC50 (HUVEC [1]; [4]) | IC50 (hMetAP1; [5]) | IC50 (hMetAP2) | IC50 (HUVEC [1]; [6]) | IC50 (hMetAP1; [7]) | also measured
CCOC(=O)COc1ccc([N+](=O)[O-])c2cccnc12 [Entry 49, ethyl 2-(5-nitroquinolin-8-yloxy)acetate] |  |  |  | > 15 µM | 7.3 ± 0.81 µM | > 15 µM | 
Oc1c(I)cc(Cl)c2cccnc12 [Entry 7, Clioquinol, reference compound] |  |  |  | 2.39 ± 0.31 µM | 2.42 ± 0.5 µM | > 15 µM | IC50 (hMetAP1; IC50 MetAP1 with Co2+, Co2+ metalloform, data not shown): > 50 µM
Cc1ccc(S(=O)(=O)Nc2ccc([N+](=O)[O-])c3cccnc23)cc1 [Entry 55, 4-methyl-N-(5-nitroquinolin-8-yl)benzene-sulfonamide] |  |  |  | > 15 µM | 0.305 ± 0.07 µM | 21 µM | IC50 (HeLa): 1.03 ± 0.2 µM; Immunoblot Met-14-3-3γ (MetAP): − (−, >1.5); effect on the levels of Met-14-3-3γ (MetAP): no effect; Immunoblot Ac-p53 (SIRT1): − (−, <2.0); effect on the levels of Ac-p53 (SIRT1; HUVEC): no effect; b = bottom value of the curve, Calcein-AM HFF (HFF): 21%; IC50 (HFF): 0.783 ± 0.11 µM; b = bottom value in the dose-response curve, hMetAP1 (hMetAP1): 19%; IC50 (Jurkat-T): 0.82 ± 0.15 µM; IC50 (HUVEC [2]): 1.46 ± 0.21 µM
O=C(Nc1ccccc1)Oc1ccc(Cl)c2cccnc12 [Entry 22, 5-chloroquinolin-8-yl phenylcarbamate] |  | 1.21 ± 0.51 µM |  | 5.26 ± 0.6 µM |  | > 15 µM | b = bottom value in the dose-response curve, hMetAP2 (hMetAP2): 24%; inhibition at 10 µM (hMetAP2): > 90%; IC50 (HUVEC [1]; [8]): 1.2 µM
CC(C)S(=O)(=O)Nc1ccc(O)c2ncccc12 [Entry 41, N-(8-Hydroxyquinolin-5-yl)propane-2-sulfonamide] |  |  |  | > 40 µM | 12.9 ± 0.13 µM | > 40 µM | 
O=C(Nc1cc(F)cc(F)c1)Oc1ccc(Cl)c2cccnc12 [Entry 23, 5-Chloroquinolin-8-yl 3,5-difluorophenylcarbamate] |  |  |  | > 15 µM |  | > 15 µM | IC50 (HUVEC [1]; [8]): 2.2 ± 0.1 µM
N#Cc1ccc2cccc(O)c2n1 [Entry 3] | > 15 µM | > 50 µM | > 15 µM |  |  |  | 
Oc1c(CN2CCOCC2)ccc2cccnc12 [Entry 12] | > 15 µM | > 20 µM | > 50 µM |  |  |  | 
O=C(Nc1ccc(F)cc1)Oc1c(Cl)cc(Cl)c2cccnc12 [Entry 25, 5,7-Dichloroquinolin-8-yl 4-fluorophenylcarbamate] |  |  |  | > 15 µM |  | > 15 µM | IC50 (HUVEC [1]; [8]): 3.58 ± 0.9 µM
C=CCOc1ccc(Cl)c2cccnc12 [Entry 27, 5-chloro-8-allyloxyquinoline] |  |  |  | > 50 µM | > 50 µM | > 15 µM | inhibition at 10 µM (hMetAP2): > 90%
COc1ccc(CN(Cc2ccc(OC)cc2)c2ccc(O)c3ncccc23)cc1 [Entry 37, 5-(N,N-Di[(4-methoxy)benzyl])amino-8-hydroxyquinoline] |  |  |  | > 40 µM | 0.551 ± 0.08 µM | 1.46 ± 0.3 µM | b = bottom value in the dose-response curve, hMetAP1 (hMetAP1): 32%
Oc1c(Br)cc(Cl)c2cccnc12 [Entry 8] | > 15 µM | 2.21 ± 0.6 µM | > 15 µM |  |  |  | 
OCCOc1ccc(Cl)c2cccnc12 [Entry 29] | > 15 µM | 2.4 ± 0.3 µM | > 15 µM |  |  |  | 
CCOP(=O)(OCC)Oc1ccc(Cl)c2cccnc12 [Entry 26, 5-chloroquinolin-8-yl diethyl phosphate] |  |  |  | > 15 µM | > 50 µM | > 15 µM | 
Oc1c(Cl)cc(Cl)c2cccnc12 [Entry 9] | > 15 µM | 3.64 ± 0.53 µM | > 15 µM |  |  |  | 
Oc1ccc(Cl)c2cccnc12 [Entry 4, Cloxyquin, reference compound] |  |  |  |  | 1.41 ± 0.1 µM |  | 
C=CCOc1cccc2ccc(C#N)nc12 [Entry 30, 8-(Allyloxy)quinoline-2-carbonitrile] |  |  |  | > 15 µM | > 50 µM | > 15 µM | 
Oc1c(C(Nc2nccs2)c2ccco2)cc(Cl)c2cccnc12 (stereo not shown) [Entry 19, 5-Chloro-7-(furan-2-yl(thiazole-2-ylamino)methyl)quinolin-8-ol] |  |  |  | 2.75 ± 0.4 µM | 2.53 ± 0.13 µM | > 50 µM | 
Nc1cccc2cccnc12 [Entry 31, 8-aminoquinoline] |  |  |  | > 15 µM |  | > 15 µM | IC50 (HUVEC [1]; [8]): > 50 µM
